High-throughput results from PubChem BioAssay.
proCasp7 act: counter-screen for procaspase-3 activators: activators of human procaspase-7. recombinant procaspase-7, Ac-DEVD-pNA absorbance 405 nm; D23A/D198A/D206A triple mutant, cannot self-cleave; scale: DMSO 0, 5 µM enzyme 100. AID 463210. actives 0.093% (n = 330,000). activation, % at 8.5 µM;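 active = percent activation above the screen-wide mean plus 3 SD, cut at about 25% in these data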
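signal = Epi-absorbance of released pNA at 405 nm, two timepoints | assay system = Uncleavable procaspase-7 mutant enzyme | reagent = Ac-DEVD-pNA substrate, 400 µM as added | times = 1 h enzyme–compound preincubation and 2 h substrate reaction, both 25 °C | benchmarks = low DMSO alone, high DMSO plus 5 µM PC-7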
AHR act: human AHR activation | P35869 | AHR-responsive luciferase reporter cells, luminescence | activation, % at 5 µM | actives 2.5% (n = 320,000) | AID 2796; in the data active = activation above about 47%;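 note: 0% = vehicle wells and 100% = reference agonist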
Target sequence (P35869 whole entry, looked up): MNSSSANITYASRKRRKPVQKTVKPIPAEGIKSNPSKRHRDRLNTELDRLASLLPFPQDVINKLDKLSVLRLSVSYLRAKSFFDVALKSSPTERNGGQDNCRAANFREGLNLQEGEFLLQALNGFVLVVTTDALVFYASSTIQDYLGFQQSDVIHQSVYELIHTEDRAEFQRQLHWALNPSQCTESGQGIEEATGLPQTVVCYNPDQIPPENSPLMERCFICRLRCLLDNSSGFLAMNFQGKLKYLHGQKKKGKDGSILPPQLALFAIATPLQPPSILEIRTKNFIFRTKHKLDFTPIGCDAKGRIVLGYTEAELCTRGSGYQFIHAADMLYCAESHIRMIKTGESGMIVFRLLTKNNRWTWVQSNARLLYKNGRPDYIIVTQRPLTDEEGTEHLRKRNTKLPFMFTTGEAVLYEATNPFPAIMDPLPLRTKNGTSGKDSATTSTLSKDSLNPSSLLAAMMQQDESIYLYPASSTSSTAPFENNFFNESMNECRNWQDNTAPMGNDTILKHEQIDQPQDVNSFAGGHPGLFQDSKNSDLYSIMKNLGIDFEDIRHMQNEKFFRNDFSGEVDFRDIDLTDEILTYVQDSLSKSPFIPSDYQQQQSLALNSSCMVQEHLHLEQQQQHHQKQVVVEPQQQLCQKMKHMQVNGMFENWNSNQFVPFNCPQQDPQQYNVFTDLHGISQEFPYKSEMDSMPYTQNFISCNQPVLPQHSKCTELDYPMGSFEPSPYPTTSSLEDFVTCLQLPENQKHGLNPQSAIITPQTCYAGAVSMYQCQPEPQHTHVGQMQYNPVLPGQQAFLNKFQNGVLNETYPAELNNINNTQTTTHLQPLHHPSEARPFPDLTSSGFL
proCasp3 act: activators of human procaspase-3; actives 0.11% (n = 330,000); recombinant procaspase-3 D3A, Ac-DEVD-pNA absorbance 405 nm; AID 463141; activation, % at 8.5 µM;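 active = activation above the mean of all tested compounds plus 3 SD, cut at about 21% in these data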;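 note: 0% = DMSO alone and 100% = DMSO wells spiked with extra 5 µM PC-3 D3A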
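Assay system: Autoprocessing-dead procaspase-3 D3A mutant enzyme; also added: Ac-DEVD-pNA; doses: one concentration, 8.5 µM nominal, 0.8% DMSO; times: 1 h compound preincubation, 2 h substrate hydrolysis at 25 °C; technique: 405 nm absorbance of p-nitroaniline, reads at 0 and 120 min; measure: % activation between DMSO and enzyme-spiked controls; repeats: single replicate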
PolyA inhibitor: blocks polyadenylation in yeast reporter cells. activity score, % at 12 µM. S. cerevisiae SKY197-pL101 polyadenylation reporter, beta-gal luminescence; efflux-impaired pdr1/pdr3 knockout yeast; score 100 = 6 SD above DMSO. actives 0.02% (n = 300,000). AID 1875;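 active = lowest replicate activity score at least 50, where 100 means six control SD above control mean; inconclusive = lowest score under 50 but half or more replicates reach 50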;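 note: yeast exposed to compound for 9 h at 30 °C; higher score means more reporter readthrough which indicates perturbed polyadenylation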
Active calls of the source: *; ? = inconclusive; / = no result given. Most compounds without a hit are left out; they make up all but 2.6% or so of the library.

SMILES	proCasp7 act	AHR act	proCasp3 act	PolyA inhibitor
N#Cc1ccccc1NC(=O)CSc1nnc(-c2ccccc2)n1-c1ccccc1	7.4	64.5*	-1.6	-2.0
NNC(=O)c1cc(-c2ccc(N)cc2)nc2ccc(Br)cc12	-4.9	37.9	-2.9	-3.4
Cc1ccc(NC(=O)c2sccc2SCc2cccc(C(F)(F)F)c2)cc1	-1.7	3.7	0.9	-4.9
O=C(NCc1ccncc1)C(=O)NC1CC1	-2.8	-0.8	-2.8	-2.6
COc1ccc(-c2cc3ccc(OC)cc3cn2)cc1	-2.4	43.8	10.5	/
O=C1/C(=C\Nc2ccc(Cl)cc2)CCN1c1ncccn1	5.3	51.7*	-4.3	1.1
Cc1cc(C)c(S(=O)(=O)N/N=C/c2ccc3c(c2)OCO3)c(C)c1	/	/	/	-4.8
O=C(NNC1=Nc2ccccc2SC1)c1ccccc1F	-6.0	55.8*	-0.2	4.8
O=C(c1ccco1)N1CCC(c2nc3ccccc3[nH]2)CC1	2.7	-2.1	-4.2	-25.3
CC(C)C1N=C(c2ccc3c(c2)OCO3)CC(c2ccccc2O)N1 (stereo not given)	9.4	59.0*	-5.6	-12.5
Oc1ccc(C=Nc2ccccc2-c2nc3ccccc3[nH]2)c(O)c1	8.8	94.6*	-4.2	0.8
Nc1c(Cl)c(Cl)nc(C(=O)N/N=C/c2ccco2)c1Cl	-0.4	53.4*	8.9	3.1
O=C(Nc1nccs1)c1cc(-c2ccncc2)nc2ccccc12	-9.8	55.6*	-3.3	-1.4
COc1cc(-c2noc(-c3ccco3)n2)cc(OC)c1OC	3.1	33.3	2.7	-12.8
Cc1nc2ccccc2n1S(=O)(=O)c1cc(C(=O)O)ccc1Cl	19.2	0.8	7.8	-2.5
COc1ccc(C)cc1NC(=O)C(OC(=O)CNC(=O)c1cc(C)cc(C)c1)c1ccccc1 (stereo not given)	12.2	67.4*	-3.4	11.5
COc1cc(C(=O)N(c2ccc(C)c(C)c2)C2C=CS(=O)(=O)C2)cc(OC)c1OC (stereo not given)	8.6	2.4	0.9	5.8
Cn1c(SCC(=O)Nc2cccc(F)c2)nc2c(c1=O)SCC2	7.6	-5.2	2.0	0.6
Cc1[nH]c2ccccc2c1/C=N/Nc1ccc(F)cc1F	-0.5	78.4*	0.4	/
Cc1cc(N2CCN(c3ncccn3)CC2)nc2c(C)cccc12	3.3	71.7*	-3.0	-20.0
CN(C)CCCN1C(=O)C2CCc3[nH]c4ccccc4c3C2C1=O (stereo not given)	4.5	0.0	-4.6	-1.6
Cc1ccc(-c2[nH]ncc2/C=N/n2c(C)nc3ccccc3c2=O)cc1	2.6	61.2*	5.9	10.4
Cc1cc(F)ccc1S(=O)(=O)Nc1ccccc1C(=O)N1CCCC1	-0.3	0.3	4.9	/
COC(=O)CSc1nc(C)cc(C)c1C#N	4.0	2.5	-9.7	7.1
Cc1cccc2c1[nH]c1nc(N/N=C\c3ccco3)nnc12	3.8	79.2*	1.9	8.8
SMILES	proCasp7 act	AHR act	proCasp3 act	PolyA inhibitor
COc1cccc(CNC(=O)c2ccc3c(c2)N(C)CCS3)c1OC	-0.8	55.5*	-0.8	-6.0
Cc1nc2ccc(S(=O)(=O)Nc3cc(-c4nc5cccnc5s4)ccc3C)cc2s1	-0.3	53.1*	-4.6	14.2
Cc1ccccc1C(=O)Nc1ccc(S(=O)(=O)N2CCCC2)cc1	0.1	2.4	3.0	-6.5
Fc1cccc(CNc2ncnc3cc(Cl)ccc23)c1F	13.9	48.5*	4.3	-11.4
O=C1CN(S(=O)(=O)c2ccccc2)c2ccccc2N1	2.9	0.8	-5.3	-7.3
N#Cc1ccc(NC(=O)Cn2cnc(S(=O)(=O)N3CCCCC3)c2)cc1	-1.0	-0.5	1.8	5.5
COc1cc(Cl)c(C)cc1NC(=O)c1cccc(OC)c1OC	-1.4	58.1*	5.9	-4.8
O=C(COc1ccccc1/C=C1\SC(=O)NC1=O)Nc1ccc(F)cc1	-7.8	97.7*	-4.7	-0.9
COc1ccc2c(c1)C1=NN(/C(C)=C/C(C)=O)C(c3ccc(F)cc3)C1CC2 (stereo not given)	-35.2	68.9*	-9.2	-11.2
CCN(CC)c1ccc(/C=N/NC(=O)c2cc3ccccc3[nH]2)cc1	-4.4	58.4*	-2.4	12.9
C=CCn1c(=O)[nH]c2nc3cc(N=CN(C)C)c(C)cc3nc2c1=O	-12.8	67.6*	-6.1	-14.9
CCCC(=O)N/C(N)=N/c1nc(C)c2ccccc2n1	3.0	59.7*	0.8	-11.4
O=C(Nc1nccs1)C1Cc2ccccc2CN1S(=O)(=O)c1ccc(F)cc1 (stereo not given)	7.8	64.4*	15.2	-9.9
CCOc1ccc(C(CC(=O)O)NC(=O)C(CC)c2ccccc2)cc1 (stereo not given)	-2.4	1.3	6.7	7.0
C=CCn1cccc(C(=O)Nc2ccc(Cl)cc2)c1=O	0.8	51.4*	-0.8	20.8
CCCc1nc2c(ccc3ccccc32)cc1CC	6.3	5.8	12.5	-3.5
CCC(=O)Nc1ccc(Cl)c(NC(=O)c2ccccc2OC)c1	-10.3	51.1*	1.7	-14.7
CSc1ccc(C2NC(=O)c3c(sc4c3CCN(C)C4)N2)cc1 (stereo not given)	-15.4	22.2	-17.8	6.0
Nc1nn(-c2ccccc2)c(N)c1N=Nc1ccccc1F	-1.0	63.6*	-8.7	-6.8
COc1ccc(SCCN2CC[C@@H](C(C)(C)C)CCC2=O)cc1	-10.9	0.9	6.3	/
Cc1ccc(-n2ncc3c2CC(C)(C)CC3NC(=O)CCn2cncn2)cc1 (stereo not given)	/	/	/	1.4
O=C(Nc1cc([N+](=O)[O-])ccc1F)C1CCN(S(=O)(=O)c2cccs2)CC1	6.1	-1.7	4.3	/
Clc1ccc2c(c1)[C@H]1OCC[C@H]1[C@@H](c1ccco1)N2	-9.2	11.7	-9.7	-1.6
O=C(Nc1cccc2ncccc12)c1ccc(OCc2ccccc2)cc1	10.4	-2.3	1.0	-7.2
COc1ccc(OC)c(C(=O)NC(CC(N)=O)c2ccc(N3CCCCCC3)c([N+](=O)[O-])c2)c1 (stereo not given)	1.1	0.9	-2.4	14.4
SMILES	proCasp7 act	AHR act	proCasp3 act	PolyA inhibitor
O=C(CCNS(=O)(=O)c1ccccc1C(F)(F)F)NCCCc1ccccc1	10.9	-0.9	2.1	/
O=C(Nc1ccc(Cl)cc1)Nc1ccccc1CC[N+](=O)[O-]	2.5	67.3*	0.2	1.5
O=C(CN1CCC(O)(c2cccc(F)c2)CC1)NCCc1c[nH]c2ccccc12	0.6	5.2	10.2	-15.0
O=C(Nc1ccsc1C(=O)NC1CC1)c1ccccc1	10.8	58.6*	3.9	-3.6
O=C1CC(C(=O)N2CCCc3ccccc32)CN1c1ccc(Cl)cc1 (stereo not given)	-1.4	-4.5	8.0	-9.7
O=C(Nc1ccccc1O)c1ccc([N+](=O)[O-])cc1	14.3	70.3*	-2.8	9.8
